ChEMBL document CHEMBL2203081 (Bioorg Med Chem Lett, 2012)
Calls of active or inactive are those of the source. The calls are words filed in the database; no cut-off is given here.

Key:
[1] = target: Maternal embryonic leucine zipper kinase (Homo sapiens) (UniProt Q14680); experiment: Inhibition of MELK assessed as residual activity at 1 uM
[2] = target: Mitogen-activated protein kinase 13 (Homo sapiens) (UniProt O15264); experiment: Inhibition of p38-delta assessed as residual activity at 10 uM relative to control
[3] = target: Leucine-rich repeat serine/threonine-protein kinase 2 (Homo sapiens) (UniProt Q5S007); conditions: HEK293, 0.3 to 1 uM
[4] = target: Mast/stem cell growth factor receptor Kit (Homo sapiens) (UniProt P10721); experiment: Inhibition of KIT assessed as residual activity at 10 uM relative to control
[5] = target: Tyrosine-protein kinase receptor UFO (Homo sapiens) (UniProt P30530); experiment: Inhibition of AXL assessed as residual activity at 10 uM relative to control
[6] = target: Myosin light chain kinase, smooth muscle (Homo sapiens) (UniProt Q15746); experiment: Inhibition of SmMLCK assessed as residual activity at 10 uM
[7] = target: Serine/threonine-protein kinase WNK1 (Homo sapiens) (UniProt Q9H4A3); experiment: Inhibition of WNK1 assessed as residual activity at 10 uM relative to control
[8] = target: Tyrosine-protein kinase Lyn (Homo sapiens) (UniProt P07948); experiment: Inhibition of LYN assessed as residual activity at 10 uM relative to control
[9] = target: Tyrosine-protein kinase SYK (Homo sapiens) (UniProt P43405); experiment: Inhibition of SYK assessed as residual activity at 10 uM
[10] = target: Angiopoietin-1 receptor (Homo sapiens) (UniProt Q02763); experiment: Inhibition of TIE2 assessed as residual activity at 10 uM
[11] = target: Protein-tyrosine kinase 6 (Homo sapiens) (UniProt Q13882); experiment: Inhibition of BRK assessed as residual activity at 1 uM
Method in brief: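 Radioactivity-based enzymatic assay against a panel of 131 kinases (Dundee profiling). Activity remaining was measured with compound present at the stated concentration.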

[12] = target: Receptor-interacting serine/threonine-protein kinase 2 (Homo sapiens) (UniProt O43353); experiment: Inhibition of RIPK2 assessed as residual activity at 10 uM
[13] = target: Phosphorylase b kinase gamma catalytic chain, skeletal muscle/heart isoform (Homo sapiens) (UniProt Q16816); experiment: Inhibition of PHKG1 assessed as residual activity at 10 uM relative to control
[14] = target: Serine/threonine-protein kinase WNK3 (Homo sapiens) (UniProt Q9BYP7); experiment: Inhibition of WNK3 assessed as residual activity at 10 uM relative to control
[15] = target: MAP kinase-activated protein kinase 5 (Homo sapiens) (UniProt Q8IW41); experiment: Inhibition of PRAK assessed as residual activity at 10 uM
[16] = target: Mitogen-activated protein kinase 14 (Homo sapiens) (UniProt Q16539); experiment: Inhibition of p38a MAPK assessed as residual activity at 1 uM
[17] = target: Serine/threonine-protein kinase tousled-like 1 (Homo sapiens) (UniProt Q9UKI8); experiment: Inhibition of TLK1 assessed as residual activity at 10 uM relative to control
[18] = target: Serine/threonine-protein kinase PknB (Mycobacterium tuberculosis) (UniProt P9WI81); experiment: Inhibition of Mycobacterium tuberculosis PKNB assessed as residual activity at 10 uM relative to control
[19] = target: Receptor-interacting serine/threonine-protein kinase 2 (Homo sapiens) (UniProt O43353); experiment: Inhibition of RIPK2 assessed as residual activity at 10 uM relative to control
[20] = target: Serine/threonine-protein kinase LATS2 (Homo sapiens) (UniProt Q9NRM7); experiment: Inhibition of LATS2 assessed as residual activity at 10 uM relative to control
[21] = tested on: Brain; experiment: Volume of distribution at steady state in Swiss albino mouse […] at 1 mg/kg, iv; assay type: ADME, organism-based; design: dose 1 mg/kg, route intravenous; conditions: in vivo
[22] = target: Macrophage colony-stimulating factor 1 receptor (Homo sapiens) (UniProt P07333); experiment: Inhibition of CSF1R assessed as residual activity at 10 uM relative to control
Method in brief: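 Competition kinase-binding assay (KINOMEscan) across a non-redundant panel of 329 kinases beyond the radiometric panel; residual binding expressed relative to control.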

[23] = target: Fibroblast growth factor receptor 1 (Homo sapiens) (UniProt P11362); experiment: Inhibition of FGF-R1 assessed as residual activity at 1 uM
Method in brief: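 Radioactivity-based enzymatic activity assay of the named kinase, run as part of a 131-kinase specificity panel at the National Centre for Protein Kinase Profiling (Dundee). Residual activity was read at the stated single inhibitor concentration.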

[24] = tested on: Plasma; experiment: AUClast in Swiss albino mouse plasma at 10 mg/kg, po; assay type: ADME, organism-based; design: dose 10 mg/kg, route oral, time 0 - last; conditions: in vivo
Method in brief: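 Male Swiss Albino mice, single dose given intravenously (1 mg/kg) or orally (10 mg/kg). Drug measured in plasma and brain, with AUClast taken for each. The brain/plasma ratio is based on AUClast, and oral bioavailability is derived from the IV and PO plasma data.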

[25] = target: Serine/threonine-protein kinase SIK2 (Homo sapiens) (UniProt Q9H0K1); experiment: Inhibition of SIK2 assessed as residual activity at 10 uM
[26] = target: Serine/threonine-protein kinase OSR1 (Homo sapiens) (UniProt O95747); experiment: Inhibition of OSR1 assessed as residual activity at 10 uM relative to control
[27] = tested on: Leucine-rich repeat serine/threonine-protein kinase 2 (Homo sapiens), Q5S007 [A2016T]; conditions: HEK293, 1 to 3 uM
[28] = target: Myosin light chain kinase, smooth muscle (Homo sapiens) (UniProt Q15746); experiment: Inhibition of SmMLCK assessed as residual activity at 1 uM
[29] = target: Angiopoietin-1 receptor (Homo sapiens) (UniProt Q02763); experiment: Inhibition of TIE2 assessed as residual activity at 1 uM
[30] = target: Inhibitor of nuclear factor kappa-B kinase subunit alpha (Homo sapiens) (UniProt O15111); experiment: Inhibition of IKK-alpha assessed as residual activity at 10 uM relative to control
[31] = target: Interleukin-1 receptor-associated kinase 4 (Homo sapiens) (UniProt Q9NWZ3); experiment: Inhibition of IRAK4 assessed as residual activity at 10 uM relative to control
[32] = target: Tyrosine-protein kinase ZAP-70 (Homo sapiens) (UniProt P43403); experiment: Inhibition of ZAP70 assessed as residual activity at 1 uM
[33] = target: Rho-associated protein kinase 1 (Homo sapiens) (UniProt Q13464); experiment: Inhibition of ROCK1 assessed as residual activity at 10 uM relative to control

Sequence of Myosin light chain kinase, smooth muscle (Homo sapiens) (Q15746 whole entry): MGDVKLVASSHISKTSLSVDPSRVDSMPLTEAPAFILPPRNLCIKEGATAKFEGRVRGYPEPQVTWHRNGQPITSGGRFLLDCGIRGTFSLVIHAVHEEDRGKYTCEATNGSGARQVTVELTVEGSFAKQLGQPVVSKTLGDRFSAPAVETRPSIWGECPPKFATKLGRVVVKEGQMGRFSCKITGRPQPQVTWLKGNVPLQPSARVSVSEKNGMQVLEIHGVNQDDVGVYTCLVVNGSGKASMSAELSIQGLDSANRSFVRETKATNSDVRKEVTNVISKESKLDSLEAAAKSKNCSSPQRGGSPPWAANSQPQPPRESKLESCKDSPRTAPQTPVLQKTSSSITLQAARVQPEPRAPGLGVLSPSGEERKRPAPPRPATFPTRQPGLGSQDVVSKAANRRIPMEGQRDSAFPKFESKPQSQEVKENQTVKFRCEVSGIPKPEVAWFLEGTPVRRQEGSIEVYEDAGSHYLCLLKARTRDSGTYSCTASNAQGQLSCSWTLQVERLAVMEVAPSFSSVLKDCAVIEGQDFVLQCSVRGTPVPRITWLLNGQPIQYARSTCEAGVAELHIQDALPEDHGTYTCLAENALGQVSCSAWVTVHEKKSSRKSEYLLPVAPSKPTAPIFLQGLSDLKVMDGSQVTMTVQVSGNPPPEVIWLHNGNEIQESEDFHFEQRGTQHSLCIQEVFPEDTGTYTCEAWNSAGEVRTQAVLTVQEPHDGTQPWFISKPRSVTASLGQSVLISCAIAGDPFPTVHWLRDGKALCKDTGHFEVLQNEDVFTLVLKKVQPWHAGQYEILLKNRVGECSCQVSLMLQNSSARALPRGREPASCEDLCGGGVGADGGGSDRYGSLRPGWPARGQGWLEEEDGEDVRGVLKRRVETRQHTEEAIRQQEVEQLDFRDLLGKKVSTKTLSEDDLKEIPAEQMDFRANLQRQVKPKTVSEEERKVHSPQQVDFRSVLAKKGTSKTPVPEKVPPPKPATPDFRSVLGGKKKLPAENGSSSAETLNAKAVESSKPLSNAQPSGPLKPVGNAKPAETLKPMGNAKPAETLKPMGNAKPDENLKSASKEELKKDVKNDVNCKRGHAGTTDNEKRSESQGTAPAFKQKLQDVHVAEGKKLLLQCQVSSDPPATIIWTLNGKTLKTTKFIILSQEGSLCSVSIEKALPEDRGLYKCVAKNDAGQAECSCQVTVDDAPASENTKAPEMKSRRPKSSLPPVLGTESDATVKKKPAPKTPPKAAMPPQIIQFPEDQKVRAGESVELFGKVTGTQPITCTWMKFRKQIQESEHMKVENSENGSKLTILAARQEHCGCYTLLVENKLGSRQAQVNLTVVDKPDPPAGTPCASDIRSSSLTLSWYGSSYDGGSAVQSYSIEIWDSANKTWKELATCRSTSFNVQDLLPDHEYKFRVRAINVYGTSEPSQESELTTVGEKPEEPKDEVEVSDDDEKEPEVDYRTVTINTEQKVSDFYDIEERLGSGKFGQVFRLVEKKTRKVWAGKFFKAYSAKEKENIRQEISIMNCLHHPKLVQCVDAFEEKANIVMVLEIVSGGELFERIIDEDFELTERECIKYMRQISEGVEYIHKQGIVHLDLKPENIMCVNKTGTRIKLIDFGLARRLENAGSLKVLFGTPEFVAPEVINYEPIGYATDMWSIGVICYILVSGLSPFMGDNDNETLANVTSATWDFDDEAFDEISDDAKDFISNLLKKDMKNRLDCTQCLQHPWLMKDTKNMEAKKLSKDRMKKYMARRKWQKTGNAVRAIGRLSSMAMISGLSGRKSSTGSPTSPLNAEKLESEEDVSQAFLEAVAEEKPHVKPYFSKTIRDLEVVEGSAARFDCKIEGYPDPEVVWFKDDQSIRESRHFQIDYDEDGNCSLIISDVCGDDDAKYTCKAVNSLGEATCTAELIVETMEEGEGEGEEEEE
Sequence of Receptor-interacting serine/threonine-protein kinase 2 (Homo sapiens) (O43353 whole entry, canonical isoform): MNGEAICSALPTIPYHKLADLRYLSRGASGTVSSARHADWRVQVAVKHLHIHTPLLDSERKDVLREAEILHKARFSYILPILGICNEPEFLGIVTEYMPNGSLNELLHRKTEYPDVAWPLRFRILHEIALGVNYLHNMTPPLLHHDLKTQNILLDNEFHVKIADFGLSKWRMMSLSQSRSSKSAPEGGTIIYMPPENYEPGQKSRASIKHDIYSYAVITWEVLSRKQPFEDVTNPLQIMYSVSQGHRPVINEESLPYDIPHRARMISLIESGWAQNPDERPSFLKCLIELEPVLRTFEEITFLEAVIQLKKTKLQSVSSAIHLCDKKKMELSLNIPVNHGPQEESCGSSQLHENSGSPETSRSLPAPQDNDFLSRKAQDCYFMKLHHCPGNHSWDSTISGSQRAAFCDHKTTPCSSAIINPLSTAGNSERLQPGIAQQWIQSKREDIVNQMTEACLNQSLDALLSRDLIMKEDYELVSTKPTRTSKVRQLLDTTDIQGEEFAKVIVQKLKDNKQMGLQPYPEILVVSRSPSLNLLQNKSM
Sequence of Angiopoietin-1 receptor (Homo sapiens) (Q02763 whole entry): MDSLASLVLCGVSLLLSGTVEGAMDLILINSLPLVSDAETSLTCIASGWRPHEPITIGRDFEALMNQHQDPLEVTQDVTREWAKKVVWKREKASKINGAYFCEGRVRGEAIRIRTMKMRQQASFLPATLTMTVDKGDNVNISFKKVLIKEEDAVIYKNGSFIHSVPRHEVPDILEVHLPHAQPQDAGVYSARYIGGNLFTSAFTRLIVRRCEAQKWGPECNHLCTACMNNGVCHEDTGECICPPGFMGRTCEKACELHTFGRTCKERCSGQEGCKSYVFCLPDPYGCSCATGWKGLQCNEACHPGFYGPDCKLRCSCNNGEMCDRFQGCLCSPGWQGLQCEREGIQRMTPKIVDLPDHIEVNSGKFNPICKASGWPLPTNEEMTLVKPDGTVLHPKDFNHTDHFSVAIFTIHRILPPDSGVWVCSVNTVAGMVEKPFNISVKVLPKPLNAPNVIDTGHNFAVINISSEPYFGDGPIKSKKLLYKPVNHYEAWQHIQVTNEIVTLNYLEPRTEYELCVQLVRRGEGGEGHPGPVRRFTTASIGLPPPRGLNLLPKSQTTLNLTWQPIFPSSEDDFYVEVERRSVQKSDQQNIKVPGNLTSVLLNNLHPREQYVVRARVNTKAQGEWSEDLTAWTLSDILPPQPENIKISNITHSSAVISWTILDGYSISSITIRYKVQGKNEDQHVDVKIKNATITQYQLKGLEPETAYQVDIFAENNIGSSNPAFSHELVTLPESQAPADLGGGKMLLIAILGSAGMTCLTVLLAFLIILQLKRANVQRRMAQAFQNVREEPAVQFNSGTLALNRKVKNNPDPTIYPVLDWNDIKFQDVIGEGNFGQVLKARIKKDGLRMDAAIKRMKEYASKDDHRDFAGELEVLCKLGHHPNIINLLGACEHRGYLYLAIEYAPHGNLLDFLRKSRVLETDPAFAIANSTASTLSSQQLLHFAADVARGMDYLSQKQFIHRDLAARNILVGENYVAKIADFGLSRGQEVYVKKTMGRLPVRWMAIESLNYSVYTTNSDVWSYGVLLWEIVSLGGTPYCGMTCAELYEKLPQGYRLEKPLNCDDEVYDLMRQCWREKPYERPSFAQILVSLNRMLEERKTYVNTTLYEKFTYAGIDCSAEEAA
Sequence of Serine/threonine-protein kinase PknB (Mycobacterium tuberculosis) (P9WI81 whole entry): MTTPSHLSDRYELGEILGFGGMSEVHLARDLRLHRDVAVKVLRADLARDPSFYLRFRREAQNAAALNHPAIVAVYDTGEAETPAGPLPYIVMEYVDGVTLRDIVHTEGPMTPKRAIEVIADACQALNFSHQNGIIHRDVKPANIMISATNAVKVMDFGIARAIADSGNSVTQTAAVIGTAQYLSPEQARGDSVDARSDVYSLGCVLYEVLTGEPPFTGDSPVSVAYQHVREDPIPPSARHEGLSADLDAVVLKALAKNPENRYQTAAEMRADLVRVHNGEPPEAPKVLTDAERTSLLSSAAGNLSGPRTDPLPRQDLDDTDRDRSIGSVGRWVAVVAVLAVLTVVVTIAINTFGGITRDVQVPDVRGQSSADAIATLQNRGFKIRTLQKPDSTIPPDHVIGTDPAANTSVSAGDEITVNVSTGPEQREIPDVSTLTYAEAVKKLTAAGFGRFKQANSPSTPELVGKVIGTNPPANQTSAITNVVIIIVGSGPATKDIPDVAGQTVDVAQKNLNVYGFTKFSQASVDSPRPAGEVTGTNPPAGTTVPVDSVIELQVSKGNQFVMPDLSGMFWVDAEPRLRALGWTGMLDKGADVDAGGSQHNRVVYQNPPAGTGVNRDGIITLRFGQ
Sequence of Interleukin-1 receptor-associated kinase 4 (Homo sapiens) (Q9NWZ3 whole entry): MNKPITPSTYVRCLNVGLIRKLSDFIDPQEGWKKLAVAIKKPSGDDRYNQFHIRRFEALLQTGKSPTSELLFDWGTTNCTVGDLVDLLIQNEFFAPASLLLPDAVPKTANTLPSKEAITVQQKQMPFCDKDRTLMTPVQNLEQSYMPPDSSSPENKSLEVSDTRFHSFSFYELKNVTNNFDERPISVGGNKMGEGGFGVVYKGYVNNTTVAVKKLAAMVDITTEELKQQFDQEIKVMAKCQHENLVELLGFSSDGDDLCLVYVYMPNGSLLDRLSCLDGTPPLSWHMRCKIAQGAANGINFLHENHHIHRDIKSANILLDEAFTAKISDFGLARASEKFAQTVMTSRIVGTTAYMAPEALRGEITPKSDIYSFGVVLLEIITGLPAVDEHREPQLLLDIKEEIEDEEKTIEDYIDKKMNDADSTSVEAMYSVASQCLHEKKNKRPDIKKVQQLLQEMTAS
Sequence of Phosphorylase b kinase gamma catalytic chain, skeletal muscle/heart isoform (Homo sapiens) (Q16816 whole entry, looked up, canonical isoform): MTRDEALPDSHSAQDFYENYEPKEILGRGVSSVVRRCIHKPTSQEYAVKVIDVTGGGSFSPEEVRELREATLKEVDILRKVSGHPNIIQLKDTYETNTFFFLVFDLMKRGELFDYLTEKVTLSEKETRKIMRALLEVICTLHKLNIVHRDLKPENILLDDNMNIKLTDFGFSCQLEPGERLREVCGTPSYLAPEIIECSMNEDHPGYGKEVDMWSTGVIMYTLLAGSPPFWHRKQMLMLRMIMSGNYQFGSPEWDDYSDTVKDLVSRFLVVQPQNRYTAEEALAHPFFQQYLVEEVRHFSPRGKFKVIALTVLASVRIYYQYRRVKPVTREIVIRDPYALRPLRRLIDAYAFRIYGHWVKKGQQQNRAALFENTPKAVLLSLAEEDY

Question: How did the Activity [1] turn out when `O=C(Nc1cccnc1)c1cc(-c2ccnc(F)c2)ccc1OCc1ccccc1` was run?
Answer: 102%

Question: What about the Activity [2] of the same compound?
Answer: 75%

Question: And the inhibition [3]?
Answer: Active

Question: What about the Activity [4] of the same compound?
Answer: 39%

Question: What about the Activity [5] of the same compound?
Answer: 46%

Question: What about the Activity [6] of the same compound?
Answer: 23%

Question: What about the Activity [7] of the same compound?
Answer: 61%

Question: And the Activity [8]?
Answer: 73%

Question: What about the Activity [9] of the same compound?
Answer: 125%

Question: And the Activity [10]?
Answer: 133%

Question: What about the Activity [11] of the same compound?
Answer: 103%

Question: And the Activity [12]?
Answer: 56%

Question: And the Activity [13]?
Answer: 80%

Question: And the Activity [14]?
Answer: 62%

Question: What about the Activity [15] of the same compound?
Answer: 114%

Question: And the Activity [16]?
Answer: 101%

Question: What about the Activity [17] of the same compound?
Answer: 66%

Question: And the Activity [18]?
Answer: 72%

Question: What about the Activity [19] of the same compound?
Answer: 53%

Question: And the Activity [20]?
Answer: 32%

Question: And the Vdss [21]?
Answer: 1.6 L/kg

Question: What about the Activity [22] of the same compound?
Answer: 68%

Question: What about the Activity [23] of the same compound?
Answer: 110%

Question: And the AUClast [24]?
Answer: 635.3 ng·h/mL

Question: What about the Activity [25] of the same compound?
Answer: 111%

Question: What about the Activity [26] of the same compound?
Answer: 63%

Question: And the inhibition [27]?
Answer: Active

Question: What about the Activity [28] of the same compound?
Answer: 32%

Question: And the Activity [29]?
Answer: 119%

Question: What about the Activity [30] of the same compound?
Answer: 58%

Question: What about the Activity [31] of the same compound?
Answer: 58%

Question: What about the Activity [32] of the same compound?
Answer: 103%

Question: What about the Activity [33] of the same compound?
Answer: 38%
